# Source: paper PMC10360043 (FASEB journal : official publication of the Federation of …, 2023)
# What was measured:
# ERp57 = target: T1, ERp57 (Homo sapiens, UniProt P30101); assay: Insulin-based turbidimetric assay, ERp57; type: biochemical; settings: insulin turbidity assay, 6-point dose curve
# T1 sequence (P30101 25-505): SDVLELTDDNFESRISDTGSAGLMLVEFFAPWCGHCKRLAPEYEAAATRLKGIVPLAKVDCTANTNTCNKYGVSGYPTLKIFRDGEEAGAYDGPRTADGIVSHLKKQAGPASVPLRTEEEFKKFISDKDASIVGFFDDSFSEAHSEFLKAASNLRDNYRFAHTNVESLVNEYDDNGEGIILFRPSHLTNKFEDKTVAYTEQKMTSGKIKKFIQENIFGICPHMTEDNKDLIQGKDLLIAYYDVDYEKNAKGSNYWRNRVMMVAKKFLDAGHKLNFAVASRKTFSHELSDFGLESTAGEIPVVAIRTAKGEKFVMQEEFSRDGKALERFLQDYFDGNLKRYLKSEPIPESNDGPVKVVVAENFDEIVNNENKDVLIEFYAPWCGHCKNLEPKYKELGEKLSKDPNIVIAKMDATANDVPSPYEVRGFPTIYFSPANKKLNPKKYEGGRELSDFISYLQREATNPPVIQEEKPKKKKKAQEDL
# How it was run: (§1)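 Recombinant enzymes were purchased. Test compound was tested as a 6-point dilution series with enzyme at 10 μg/mL final (ERp5 at 30 μg/mL), 125 μM bovine recombinant insulin, 2 mM EDTA and 100 mM potassium phosphate. The reaction was started with 0.3 mM DTT, and insulin aggregation turbidity was read every minute for 75 min.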
# LTR2 receptor = settings: cited from earlier work
# ERp72 = target: T2, ERp72 (Homo sapiens, UniProt P13667); assay: Insulin-based turbidimetric assay, ERp72; type: biochemical; settings: insulin turbidity assay, 6-point dose curve
# T2 sequence (P13667 21-645): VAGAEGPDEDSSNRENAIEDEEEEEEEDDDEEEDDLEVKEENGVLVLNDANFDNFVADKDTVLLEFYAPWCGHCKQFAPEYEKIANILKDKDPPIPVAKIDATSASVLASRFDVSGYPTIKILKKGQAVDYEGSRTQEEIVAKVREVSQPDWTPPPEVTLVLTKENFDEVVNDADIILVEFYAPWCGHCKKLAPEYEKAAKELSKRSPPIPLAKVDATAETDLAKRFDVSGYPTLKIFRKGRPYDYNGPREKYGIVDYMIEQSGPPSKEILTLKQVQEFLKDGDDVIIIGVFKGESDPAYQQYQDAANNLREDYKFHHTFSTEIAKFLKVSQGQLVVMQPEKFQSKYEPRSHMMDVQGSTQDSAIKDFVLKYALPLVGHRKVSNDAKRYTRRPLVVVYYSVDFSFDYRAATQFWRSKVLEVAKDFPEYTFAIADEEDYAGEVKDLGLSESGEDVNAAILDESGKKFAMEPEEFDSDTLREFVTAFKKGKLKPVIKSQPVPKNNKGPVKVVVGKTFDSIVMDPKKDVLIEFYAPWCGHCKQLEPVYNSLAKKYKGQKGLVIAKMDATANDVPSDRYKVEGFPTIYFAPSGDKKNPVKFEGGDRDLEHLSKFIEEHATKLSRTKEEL
# How it was run: as §1
# LTR1 receptor = settings: cited from earlier work
# PDI = PDI (Homo sapiens, UniProt P07237); assay: Insulin-based turbidimetric assay, PDI; type: biochemical; settings: insulin turbidity assay, 6-point dose curve
# Sequence of PDI (P07237 18-508): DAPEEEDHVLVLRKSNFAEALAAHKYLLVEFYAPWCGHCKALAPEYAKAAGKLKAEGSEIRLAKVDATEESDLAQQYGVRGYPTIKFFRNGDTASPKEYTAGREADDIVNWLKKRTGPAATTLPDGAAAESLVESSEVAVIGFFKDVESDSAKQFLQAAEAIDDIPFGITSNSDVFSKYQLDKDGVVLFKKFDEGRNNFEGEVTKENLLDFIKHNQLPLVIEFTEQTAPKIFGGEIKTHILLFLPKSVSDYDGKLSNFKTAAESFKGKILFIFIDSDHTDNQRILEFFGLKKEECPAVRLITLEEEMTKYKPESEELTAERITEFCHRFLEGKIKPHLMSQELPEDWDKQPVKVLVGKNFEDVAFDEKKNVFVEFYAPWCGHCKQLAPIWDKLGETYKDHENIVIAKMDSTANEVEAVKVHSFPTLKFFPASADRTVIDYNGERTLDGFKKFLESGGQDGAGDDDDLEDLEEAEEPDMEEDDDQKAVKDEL
# How it was run: as §1
# ERp5 = target: T3, ERp5 (Homo sapiens, UniProt Q15084); assay: Insulin-based turbidimetric assay, ERp5; type: biochemical; settings: insulin turbidity assay, 6-point dose curve
# T3 sequence (Q15084 20-440): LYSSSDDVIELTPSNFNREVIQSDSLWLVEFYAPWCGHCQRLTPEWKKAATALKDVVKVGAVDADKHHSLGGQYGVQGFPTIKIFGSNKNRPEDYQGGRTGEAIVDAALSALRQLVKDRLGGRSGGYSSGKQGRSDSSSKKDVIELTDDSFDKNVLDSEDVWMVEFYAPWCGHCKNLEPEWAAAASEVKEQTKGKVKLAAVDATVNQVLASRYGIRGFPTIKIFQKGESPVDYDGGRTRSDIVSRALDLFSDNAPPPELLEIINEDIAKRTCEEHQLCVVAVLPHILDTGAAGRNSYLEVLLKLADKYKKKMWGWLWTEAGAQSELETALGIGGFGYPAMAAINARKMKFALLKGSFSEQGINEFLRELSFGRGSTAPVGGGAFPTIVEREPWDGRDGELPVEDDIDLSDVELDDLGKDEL
# How it was run: as §1
# OVCAR8 tumors [1] = assay: OVCAR8 xenograft in NOG mice; type: in vivo; settings: 30 mg/kg i.p. daily
# OVCAR8 cells = assay: PrestoBlue cell viability, OVCAR8; type: cell-based, human; settings: for OVCAR8 cell viability, time course: concentrations and timepoints used in Figure 4A and B
# CA-125 = assay: Pilot clinical trial, CA-125 in relapsed ovarian cancer; type: in vivo, human
# Gab1 = Gab1 phosphorylation after EGF stimulation; type: cell-based, human
# [2] = double the FDA approved dose for asthma; cited from earlier work
# OVCAR8 tumors [3] = assay: OVCAR8 xenograft with cisplatin and gemcitabine; type: in vivo, NOG mice
# HEK293 cell line = assay: PrestoBlue cell viability, HEK293; type: cell-based; settings: Homo sapiens, HEK293, read-out: cell viability IC50
# How it was run: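 HEK293 cells were maintained in high-glucose DMEM with 4 mM glutamine and 10% FBS. Cells were plated at 5,000 per well and grown 24 h, then exposed to test compound or vehicle for 2–24 h. PrestoBlue was added for 10–20 min at 37°C, and fluorescence was read (ex 560/em 590 nm). Signal was expressed as percent of control.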
# [4] = tested on: PDI, ERp5, ERp57, and ERp72 levels in OVCAR8 cells; assay: Western blot of thiol isomerase levels in OVCAR8 cells; type: cell-based, human; settings: 10 μM and 30 μM, 1 hour
# [5] = Pilot clinical trial, adverse events; type: in vivo, human; settings: 40 mg twice daily, four women
# [6] = 40 mg, oral ingestion; cited from earlier work
# EGFR = EGFR phosphorylation after EGF stimulation; type: cell-based, human; settings: for decrease of EGFR phosphorylation: then EGF, OVCAR8
# How it was run: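 OVCAR8 cells, grown to confluence, were serum-starved, exposed to test compound for 1 or 4 h, then stimulated with EGF (100 ng/mL final). Whole-cell extracts were made in M-PER, protein was quantified by Bradford, and samples were run on SDS-PAGE and transferred to PVDF. Blots were blocked in 5% milk/TBS, probed with anti-pEGFR-Y1068 and an HRP secondary in 3% BSA/TBS-0.1% Tween 20. Student's t-test versus the EGF control.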
# [7] = tested on: tissue factor dependent Factor Xa generation; assay: Factor Xa generation assay on OVCAR8 cells; type: cell-based, human; settings: 1, 3, 10, and 30 µM, 30 minutes; significant at 10 and 30 µM
# plasma thiol isomerase = assay: Plasma thiol isomerase activity of patients; type: in vivo, human; settings: day 28 versus day 0, 40 mg twice daily
compound,measurement,setting,value
CC(C)(O)c1ccccc1CC[C@@H](SCC1(CC(=O)O)CC1)c1cccc(/C=C/c2ccc3ccc(Cl)cc3n2)c1 [montelukast],inhibition of ERp57,ERp57,inhibited all four thiol isomerases albeit with less potency
same,effects on the LTR2 receptor,LTR2 receptor,minimal effects
same,inhibition of ERp72,ERp72,inhibited all four thiol isomerases albeit with less potency
same,"potency at inhibiting the LTR1 receptor, times more potent than zafirlukast",LTR1 receptor,2–3 times
same,inhibition of PDI,PDI,inhibited all four thiol isomerases albeit with less potency
same,inhibition of ERp5,ERp5,inhibited all four thiol isomerases albeit with less potency
COc1cc(C(=O)NS(=O)(=O)c2ccccc2C)ccc1Cc1cn(C)c2ccc(NC(=O)OC3CCCC3)cc12 [zafirlukast],lung metastasis score (scale 0–4),"OVCAR8 tumors [1]; 32 days, control group 2.5",0.25
same,mean decrease in tumor volume compared to controls,OVCAR8 tumors [1]; day 32,42%
same,IC50,"OVCAR8 cells; Homo sapiens, OVCAR-8, read-out: cell viability IC50",12 µM
same,"OVCAR8 cell viability, time course",OVCAR8 cells,minimally altered
same,CA-125 response,"CA-125; 40 mg twice daily, four women",None of the women demonstrated a decrease in CA-125
same,mean change in CA-125,"CA-125; following 40 mg twice daily, 0.036 prior to treatment",0.015 U/mL per day
same,mean CA-125 doubling time,"CA-125; following 40 mg twice daily, 29.8 days prior to treatment",85.69 days
same,inhibition of ERp57,ERp57,concentration-dependent manner
same,decrease of Gab1 phosphorylation,"Gab1; 10 μM, 1 hour, then EGF, OVCAR8",37%
same,Gab1 phosphorylation decreased to,Gab1; all other time points and concentrations (10 μM 4 hours; 30 μM 1 and 4 hours),≤ 5%
same,effects on the LTR2 receptor,LTR2 receptor,minimal effects
same,tolerability of the 40 mg dose,[2],well tolerated
same,mean decrease of tumor volume relative to cisplatin-gemcitabine alone,"OVCAR8 tumors [3]; 30 mg/kg zafirlukast daily added to 5 mg/kg cisplatin and 120 mg/kg gemcitabine weekly, after 4 weeks",38%
same,decrease in tumor volume compared to the vehicle control,"OVCAR8 tumors [3]; zafirlukast plus cisplatin and gemcitabine, end of the study",83%
same,IC50,HEK293 cell line,> 100 µM
same,change in thiol isomerase expression,[4],No significant change
same,grade 3 or higher adverse events,[5],no grade 3 or higher adverse events reported
same,hemorrhage,[5],no cases of hemorrhage reported
same,toxicity considered possibly related to zafirlukast,[5],headache (grade 1)
same,inhibition of ERp72,ERp72,concentration-dependent manner
same,peak plasma concentration,[6],~ 3 μM
same,decrease of EGFR phosphorylation,"EGFR; 10 μM, 1 hour",18%
same,decrease of EGFR phosphorylation,"EGFR; 10 μM, four hours",39%
same,decrease of EGFR phosphorylation,"EGFR; 30 μM, 1 hour",27%
same,decrease of EGFR phosphorylation,"EGFR; 30 μM, four hours",52%
same,Factor Xa generation,[7],dose dependent decrease
same,inhibition of PDI,PDI,concentration-dependent manner
same,reduction of plasma thiol isomerase activity,plasma thiol isomerase,three out of four patients
same,inhibition of ERp5,ERp5,concentration-dependent manner
PACMA-31,"OVCAR8 cell viability, time course",OVCAR8 cells,minimally altered
same,inhibition of EGFR activation,"EGFR; OVCAR8, Figure 4B",inhibited EFGR activation in a concentration-dependent manner
